Results taken from ChEMBL document CHEMBL1821578, “Bioactive A-type proanthocyanidins from Cinnamomum cassia” (J Nat Prod, 2011).

Tests used:
[1] = biological target: T1, Prostaglandin G/H synthase 2 (Homo sapiens) (UniProt P35354); test: Inhibition of human recombinant COX2 expressed in Sf9 cells at 1000 ug/mL
T1 sequence (whole entry): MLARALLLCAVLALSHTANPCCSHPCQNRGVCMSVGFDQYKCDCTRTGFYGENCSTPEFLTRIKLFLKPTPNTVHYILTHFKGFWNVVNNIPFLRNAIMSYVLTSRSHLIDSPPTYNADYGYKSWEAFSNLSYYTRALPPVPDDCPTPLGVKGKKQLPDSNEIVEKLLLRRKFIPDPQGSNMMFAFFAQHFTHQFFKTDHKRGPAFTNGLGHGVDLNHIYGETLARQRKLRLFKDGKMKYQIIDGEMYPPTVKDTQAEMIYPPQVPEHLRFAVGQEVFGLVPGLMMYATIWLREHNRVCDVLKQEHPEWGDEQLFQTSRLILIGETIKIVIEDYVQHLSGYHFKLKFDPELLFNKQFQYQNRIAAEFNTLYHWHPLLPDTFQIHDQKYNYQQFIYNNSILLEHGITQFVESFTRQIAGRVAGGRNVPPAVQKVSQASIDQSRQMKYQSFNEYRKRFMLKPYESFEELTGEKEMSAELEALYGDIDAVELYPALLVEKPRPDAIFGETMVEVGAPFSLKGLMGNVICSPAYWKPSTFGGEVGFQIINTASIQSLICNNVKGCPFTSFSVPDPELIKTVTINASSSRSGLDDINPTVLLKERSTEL
Outline: (§1)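 Enzyme: human recombinant COX-2 produced in Sf9 cells, assayed by a previously published procedure. Each compound was run in triplicate at three log-spaced levels (10, 100 and 1000 μg/mL). Inhibition of enzyme activity is the read-out.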

[2] = biological target: T1, Prostaglandin G/H synthase 2 (Homo sapiens); test: Inhibition of human recombinant COX2 expressed in Sf9 cells at 100 ug/mL; outline: as §1
[3] = biological target: T1, Prostaglandin G/H synthase 2 (Homo sapiens); test: Inhibition of human recombinant COX2 expressed in Sf9 cells at 10 ug/mL; outline: as §1

SMILES | inhibition [1] [%] | inhibition [2] [%] | inhibition [3] [%]
Oc1cc(O)c2c(c1)O[C@@]1(c3ccc(O)c(O)c3)Oc3cc(O)c4c(c3[C@@H]2[C@H]1O)O[C@H](c1ccc(O)c(O)c1)[C@H](O)[C@H]4c1c(O)cc(O)c2c1O[C@H](c1ccc(O)c(O)c1)[C@@H](O)C2 (mixture of isomers) | 95 | 44 | 2
Oc1cc(O)c2c(c1)O[C@@]1(c3ccc(O)c(O)c3)Oc3cc(O)c4c(c3[C@@H]2[C@H]1O)O[C@H](c1ccc(O)c(O)c1)[C@H](O)[C@H]4c1c(O)cc(O)c2c1O[C@H](c1ccc(O)c(O)c1)[C@H](O)C2 (mixture of isomers) | 86 | 27 | 19
Oc1cc(O)c2c(c1)O[C@H](c1ccc(O)c(O)c1)[C@H](O)[C@H]2c1c(O)c2c(c3c1O[C@]1(c4ccc(O)c(O)c4)Oc4cc(O)cc(O)c4[C@H]3[C@H]1O)O[C@H](c1ccc(O)c(O)c1)[C@H](O)[C@H]2c1c(O)cc(O)c2c1O[C@H](c1ccc(O)c(O)c1)[C@@H](O)C2 (mixture of isomers) | 97 | 52 | 38
Oc1cc(O)c2c(c1)O[C@H](c1ccc(O)c(O)c1)[C@H](O)[C@H]2c1c(O)c2c(c3c1O[C@]1(c4ccc(O)c(O)c4)Oc4cc(O)cc(O)c4[C@H]3[C@H]1O)O[C@H](c1ccc(O)c(O)c1)[C@H](O)[C@H]2c1c(O)cc(O)c2c1O[C@H](c1ccc(O)c(O)c1)[C@H](O)C2 (mixture of isomers) | 94 | 86 | 14
